Experimental data from ChEMBL document CHEMBL5385953, “Antiviral Rotenoids and Isoflavones Isolated from Millettia oblata ssp. teitensis” (J Nat Prod, 2024).
Active and inactive are the calls of the source. The rule behind the calls is not given here.

Experiments:
HEp-2 [1] = test: Cytotoxicity against human HEp-2 cells measured after 3 days by CellTiter 96 aqueous one solution assay (Rvb >100 microM); type: functional; details: HEp-2, 72 h, time 3 day
HEp-2 [2] = test: Cytostatic activity against human HEp-2 cells assessed as poor cell staining at 20 uM measured after 3 days by CellTiter 96 aqueous one solution assay; type: functional, cell-based; details: time 3.0 day
Summary of the method: (§1)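 Compound-treated HEp-2 cells (grown in DMEM with 8% fetal calf serum and 292 μg/mL L-glutamine) were examined by microscopy alongside the tetrazolium viability assay. Cytostatic effects were scored as poor cell proliferation, altered cell shape or poor cell staining.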

HEp-2 [3] = test: Cytostatic activity against human HEp-2 cells assessed as poor cell staining at 4.0 uM measured after 3 days by CellTiter 96 aqueous one solution assay; type: functional, cell-based; details: time 3.0 day
[4] = Selectivity index, ratio of CC50 for human HEp-2 cells to IC50 for Human respiratory syncytial virus infected in human HEp-2 cells; type: toxicity, cell-based; details: read-out: Ratio CC50/IC50
HEp-2 [5] = test: Cytostatic activity against human HEp-2 cells assessed as poor cell staining at 4.0 to 100 uM measured after 3 days by CellTiter 96 aqueous one solution assay; type: functional, cell-based; details: dose 4-100 µM, time 3.0 day
HEp-2 [6] = test: Cytostatic activity against human HEp-2 cells assessed as poor cell staining at 0.8 to 4.0 uM measured after 3 days by CellTiter 96 aqueous one solution assay; type: functional, cell-based; details: dose 0.8-4 µM, time 3.0 day; summary of the method: as §1
HEp-2 [7] = test: Cytostatic activity against human HEp-2 cells assessed as poor cell proliferation at 100 uM measured after 3 days by CellTiter 96 aqueous one solution assay; type: functional, cell-based; details: time 3.0 day; summary of the method: as §1
HEp-2 [8] = test: Cytostatic activity against human HEp-2 cells assessed as poor cell staining at 100 uM measured after 3 days by CellTiter 96 aqueous one solution assay; type: functional, cell-based; details: time 3.0 day

Compound | CC50 (HEp-2 [1]) [µM] | also measured
COc1ccc2c(c1)O[C@@H]1COc3cc4c(cc3[C@@H]1C2=O)OCO4 | > 100 | –
COc1cc2c(cc1-c1coc3c4c(c(OC)cc3c1=O)OC(C)(C)C=C4)OCO2 [ICHTHYNONE] | 91 | Activity (HEp-2 [2]): Active
COc1ccc2c(=O)c(-c3cc(OC)c4c(c3OC)OCO4)coc2c1 | > 100 | –
COc1c(O[C@@H]2O[C@H](CO[C@H]3O[C@H](C)[C@@H](O)[C@H](O)[C@@H]3O)[C@@H](O[C@@H]3O[C@H](CO[C@H]4O[C@H](C)[C@@H](O)[C@H](O)[C@@H]4O)[C@@H](O)[C@H](O)[C@H]3O)[C@H](O)[C@H]2O)cc2c(=O)c(-c3ccc4c(c3)OCO4)coc2c1OC | > 100 | –
COc1ccc2c(c1)O[C@@H]1COc3cc4c(cc3[C@]1(O)C2=O)OCO4 | – | Activity (HEp-2 [2]): Active
COc1ccc2c(c1)O[C@@H]1COc3cc(OC)c(OC)cc3[C@]1(O)C2=O | – | Activity (HEp-2 [2]): Active
COc1ccc2c(c1)O[C@@H]1COc3c(cc(OC)c4c3OCO4)[C@@H]1C2=O | > 100 | –
COc1ccc2c(=O)c(-c3cc4c(cc3OC)OCO4)coc2c1 | – | Activity (HEp-2 [2]): Active
COc1cc2c(cc1OC)[C@@H]1C(=O)c3ccc4c(c3O[C@@H]1CO2)C=CC(C)(C)O4 [DEGUELIN] | – | Activity (HEp-2 [3]): Active; selectivity ratio [4]: 61.6
COc1cc2c(cc1OC)C(=O)[C@@]1(O)c3cc4c(cc3OC[C@H]1O2)OCO4 | > 100 | –
CC(C)=CCOc1ccc(-c2coc3c4c(ccc3c2=O)OC(C)(C)C=C4)cc1 | > 100 | Activity (HEp-2 [5]): Active; selectivity ratio [4]: > 47.6
COc1cc2c(cc1OC)[C@]1(O)C(=O)c3ccc4c(c3O[C@@H]1CO2)C=CC(C)(C)O4 | – | Activity (HEp-2 [6]): Active
COc1cc2c(cc1-c1coc3cc(O)ccc3c1=O)OCO2 [CUNEATIN] | > 100 | –
NC(=O)c1ncn([C@@H]2O[C@H](CO)[C@@H](O)[C@H]2O)n1 [RIBAVIRIN] | > 100 | Activity (HEp-2 [7]): Active
CC(C)=CCOc1ccc(-c2coc3c4c(cc(O)c3c2=O)OC(C)(C)C=C4)cc1 | > 100 | Activity (HEp-2 [8]): Active
CC1(C)C=Cc2c(ccc3c(=O)c(-c4ccc5c(c4)OCO5)coc23)O1 | > 100 | –
